Results published in ChEMBL document CHEMBL1154716, “Synthesis of some new S-triazine based chalcones and their derivatives as potent antimicrobial agents” (2010).
In brackets after ≈: the same amount, converted by molar mass. Activity calls are given as the source filed them. The calls are words filed in the database; no cut-off is given here.

Key:
Bacillus cereus [1] = experiment: Antimicrobial activity against Bacillus cereus at 10 ug/disk after 24 hrs by disk diffusion assay; format: functional
How it was run: (§1)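 Disc diffusion on 4 mm filter discs. Bacteria are grown overnight in LB at 28 C, then adjusted in saline to 1.0 × 10^5 cfu/ml. The suspension is mixed into top agar over peptone agar plates. Plates are incubated 24 h at 28 C, and growth-inhibition zone diameter is measured. Streptomycin and ampicillin controls are applied from a 1 mg/ml stock. Tests are done in duplicate.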

Micrococcus flavus [2] = experiment: Antimicrobial activity against Micrococcus flavus at 10 ug/disk after 24 hrs by disk diffusion assay; format: functional; how it was run: as §1
Staphylococcus aureus [3] = experiment: Antimicrobial activity against Staphylococcus aureus at 10 ug/disk after 24 hrs by disk diffusion assay; format: functional; how it was run: as §1
Escherichia coli [4] = experiment: Antimicrobial activity against Escherichia coli at 10 ug/disk after 24 hrs by disk diffusion assay; format: functional; how it was run: as §1
Pseudomonas aeruginosa [5] = experiment: Antimicrobial activity against Pseudomonas aeruginosa at 10 ug/disk after 24 hrs by disk diffusion assay; format: functional; how it was run: as §1
Enterobacter cloacae [6] = experiment: Antimicrobial activity against Enterobacter cloacae at 10 ug/disk after 24 hrs by disk diffusion assay; format: functional; how it was run: as §1
Salmonella typhimurium [7] = experiment: Antimicrobial activity against Salmonella Typhimurium at 10 ug/disk after 24 hrs by disk diffusion assay; format: functional, organism-based; conditions: Salmonella enterica subsp. enterica serovar Typhimurium; how it was run: as §1
Listeria monocytogenes [8] = experiment: Antimicrobial activity against Listeria monocytogenes at 10 ug/disk after 24 hrs by disk diffusion assay; format: functional; how it was run: as §1
Bacillus cereus [9] = experiment: Antimicrobial activity against Bacillus cereus at 1 umol/disk after 24 hrs by disk diffusion assay; format: functional; how it was run: as §1
Micrococcus flavus [10] = experiment: Antimicrobial activity against Micrococcus flavus at 1 umol/disk after 24 hrs by disk diffusion assay; format: functional; how it was run: as §1
Staphylococcus aureus [11] = experiment: Antimicrobial activity against Staphylococcus aureus at 1 umol/disk after 24 hrs by disk diffusion assay; format: functional; how it was run: as §1
Escherichia coli [12] = experiment: Antimicrobial activity against Escherichia coli at 1 umol/disk after 24 hrs by disk diffusion assay; format: functional; how it was run: as §1
Pseudomonas aeruginosa [13] = experiment: Antimicrobial activity against Pseudomonas aeruginosa at 1 umol/disk after 24 hrs by disk diffusion assay; format: functional; how it was run: as §1
Enterobacter cloacae [14] = experiment: Antimicrobial activity against Enterobacter cloacae at 1 umol/disk after 24 hrs by disk diffusion assay; format: functional; how it was run: as §1
Salmonella typhimurium [15] = experiment: Antimicrobial activity against Salmonella Typhimurium at 1 umol/disk after 24 hrs by disk diffusion assay; format: functional, organism-based; conditions: Salmonella enterica subsp. enterica serovar Typhimurium; how it was run: as §1
Listeria monocytogenes [16] = experiment: Antimicrobial activity against Listeria monocytogenes at 1 umol/disk after 24 hrs by disk diffusion assay; format: functional; how it was run: as §1
Bacillus cereus [17] = experiment: Antimicrobial activity against Bacillus cereus at 1 umol/spot after 18 hrs by TLC-bioautographic method; format: functional
How it was run: (§2)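 TLC bioautography. Samples are spotted on silica gel TLC plates, then sprayed with bacteria (1.0 × 10^5 cfu/ml) in tryptic soy broth. Plates are incubated 18 h at 37 C and sprayed with 3% aqueous p-iodonitrotetrazolium violet. After a further 3 h, growth is stopped with 70% EtOH. White zones on a pink background are scored as inhibition-zone diameter with standard errors.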

Micrococcus flavus [18] = experiment: Antimicrobial activity against Micrococcus flavus at 1 umol/spot after 18 hrs by TLC-bioautographic method; format: functional; how it was run: as §2
Staphylococcus aureus [19] = experiment: Antimicrobial activity against Staphylococcus aureus at 1 umol/spot after 18 hrs by TLC-bioautographic method; format: functional; how it was run: as §2
Escherichia coli [20] = experiment: Antimicrobial activity against Escherichia coli at 1 umol/spot after 18 hrs by TLC-bioautographic method; format: functional; how it was run: as §2
Pseudomonas aeruginosa [21] = experiment: Antimicrobial activity against Pseudomonas aeruginosa at 1 umol/spot after 18 hrs by TLC-bioautographic method; format: functional; how it was run: as §2
Enterobacter cloacae [22] = experiment: Antimicrobial activity against Enterobacter cloacae at 1 umol/spot after 18 hrs by TLC-bioautographic method; format: functional; how it was run: as §2
Salmonella typhimurium [23] = experiment: Antimicrobial activity against Salmonella Typhimurium at 1 umol/spot after 18 hrs by TLC-bioautographic method; format: functional, Salmonella enterica subsp. enterica serovar Typhimurium; how it was run: as §2
Listeria monocytogenes [24] = experiment: Antimicrobial activity against Listeria monocytogenes at 1 umol/spot after 18 hrs by TLC-bioautographic method; format: functional; how it was run: as §2
Bacillus cereus [25] = experiment: Antimicrobial activity against Bacillus cereus after 24 hrs by microdilution technique; format: functional
How it was run: (§3)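 Broth microdilution in LB medium. Inoculum is 1.0 × 10^4 cfu per well, from a saline-adjusted suspension of 1.0 × 10^5 cfu/ml. Compounds are dissolved in DMSO. Incubated 24 h at 28 C. MIC is the lowest concentration with no visible growth under a binocular microscope. MBC is read by subculture into fresh broth for 72 h, with no growth taken as 99.5% kill. OD is read at 655 nm.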

Micrococcus flavus [26] = experiment: Antimicrobial activity against Micrococcus flavus after 24 hrs by microdilution technique; format: functional; how it was run: as §3
Staphylococcus aureus [27] = experiment: Antimicrobial activity against Staphylococcus aureus after 24 hrs by microdilution technique; format: functional; how it was run: as §3
Escherichia coli [28] = experiment: Antimicrobial activity against Escherichia coli after 24 hrs by microdilution technique; format: functional; how it was run: as §3
Pseudomonas aeruginosa [29] = experiment: Antimicrobial activity against Pseudomonas aeruginosa after 24 hrs by microdilution technique; format: functional; how it was run: as §3
Enterobacter cloacae [30] = experiment: Antimicrobial activity against Enterobacter cloacae after 24 hrs by microdilution technique; format: functional; how it was run: as §3
Salmonella typhimurium [31] = experiment: Antimicrobial activity against Salmonella Typhimurium after 24 hrs by microdilution technique; format: functional, Salmonella enterica subsp. enterica serovar Typhimurium; conditions: Salmonella enterica; how it was run: as §3
Listeria monocytogenes [32] = experiment: Antimicrobial activity against Listeria monocytogenes after 24 hrs by microdilution technique; format: functional; how it was run: as §3

Compound: O=C(/C=C/c1ccc([N+](=O)[O-])cc1)c1ccc(Nc2nc(Nc3ccccc3)nc(Nc3ccccc3)n2)cc1
- inhibition zone (IZ) (Bacillus cereus [1]): inactive
- inhibition zone (IZ) (Micrococcus flavus [2]): inactive
- inhibition zone (IZ) (Staphylococcus aureus [3]): inactive
- zone of inhibition at 10 µg/disc (Escherichia coli [4]; read-out: IZ): 6 mm
- inhibition zone (IZ) (Pseudomonas aeruginosa [5]): inactive
- inhibition zone (IZ) (Enterobacter cloacae [6]): inactive
- inhibition zone (IZ) (Salmonella typhimurium [7]): inactive
- inhibition zone (IZ) (Listeria monocytogenes [8]): inactive
- inhibition zone (IZ) (Bacillus cereus [9]): inactive
- inhibition zone (IZ) (Micrococcus flavus [10]): inactive
- inhibition zone (IZ) (Staphylococcus aureus [11]): inactive
- inhibition zone (IZ) (Escherichia coli [12]): 0.03 millimeter
- inhibition zone (IZ) (Pseudomonas aeruginosa [13]): inactive
- inhibition zone (IZ) (Enterobacter cloacae [14]): inactive
- inhibition zone (IZ) (Salmonella typhimurium [15]): inactive
- inhibition zone (IZ) (Listeria monocytogenes [16]): inactive
- inhibition zone (IZ) (Bacillus cereus [17]): inactive
- inhibition zone (IZ) (Micrococcus flavus [18]): 0.05 millimeter
- inhibition zone (IZ) (Staphylococcus aureus [19]): inactive
- inhibition zone (IZ) (Escherichia coli [20]): inactive
- inhibition zone (IZ) (Pseudomonas aeruginosa [21]): inactive
- inhibition zone (IZ) (Enterobacter cloacae [22]): 0.09 millimeter
- inhibition zone (IZ) (Salmonella typhimurium [23]): 0.08 millimeter
- inhibition zone (IZ) (Listeria monocytogenes [24]): 0.07 millimeter
- MBC (Bacillus cereus [25]): 378 µM (≈ 200 µg/mL)
- MIC (Bacillus cereus [25]): 189 µM (≈ 100 µg/mL)
- MBC (Micrococcus flavus [26]): 378 µM (≈ 200 µg/mL)
- MIC (Micrococcus flavus [26]): 189 µM (≈ 100 µg/mL)
- MBC (Staphylococcus aureus [27]): 756 µM (≈ 400 µg/mL)
- MIC (Staphylococcus aureus [27]): 378 µM (≈ 200 µg/mL)
- MBC (Escherichia coli [28]): 378 µM (≈ 200 µg/mL)
- MIC (Escherichia coli [28]): 189 µM (≈ 100 µg/mL)
- MBC (Pseudomonas aeruginosa [29]): 756 µM (≈ 400 µg/mL)
- MIC (Pseudomonas aeruginosa [29]): 378 µM (≈ 200 µg/mL)
- MBC (Enterobacter cloacae [30]): 378 µM (≈ 200 µg/mL)
- MIC (Enterobacter cloacae [30]): 189 µM (≈ 100 µg/mL)
- MBC (Salmonella typhimurium [31]): 756 µM (≈ 400 µg/mL)
- MIC (Salmonella typhimurium [31]): 378 µM (≈ 200 µg/mL)
- MBC (Listeria monocytogenes [32]): 756 µM (≈ 400 µg/mL)
- MIC (Listeria monocytogenes [32]): 378 µM (≈ 200 µg/mL)

Compound: COc1ccccc1C1CC(c2ccc(Nc3nc(Nc4ccccc4)nc(Nc4ccccc4)n3)cc2)=NN1C(C)=O (stereo not given)
- inhibition zone (IZ) (Bacillus cereus [1]): inactive
- inhibition zone (IZ) (Micrococcus flavus [2]): inactive
- inhibition zone (IZ) (Staphylococcus aureus [3]): inactive
- inhibition zone (IZ) (Escherichia coli [4]): inactive
- inhibition zone (IZ) (Pseudomonas aeruginosa [5]): inactive
- inhibition zone (IZ) (Enterobacter cloacae [6]): inactive
- inhibition zone (IZ) (Salmonella typhimurium [7]): inactive
- inhibition zone (IZ) (Listeria monocytogenes [8]): inactive
- inhibition zone (IZ) (Bacillus cereus [9]): inactive
- inhibition zone (IZ) (Micrococcus flavus [10]): inactive
- inhibition zone (IZ) (Staphylococcus aureus [11]): inactive
- inhibition zone (IZ) (Escherichia coli [12]): inactive
- inhibition zone (IZ) (Pseudomonas aeruginosa [13]): inactive
- inhibition zone (IZ) (Enterobacter cloacae [14]): inactive
- inhibition zone (IZ) (Salmonella typhimurium [15]): inactive
- inhibition zone (IZ) (Listeria monocytogenes [16]): inactive
- inhibition zone (IZ) (Bacillus cereus [17]): inactive
- inhibition zone (IZ) (Micrococcus flavus [18]): inactive
- inhibition zone (IZ) (Staphylococcus aureus [19]): inactive
- inhibition zone (IZ) (Escherichia coli [20]): inactive
- inhibition zone (IZ) (Pseudomonas aeruginosa [21]): inactive
- inhibition zone (IZ) (Enterobacter cloacae [22]): 0.08 millimeter
- inhibition zone (IZ) (Salmonella typhimurium [23]; Salmonella enterica subsp. enterica serovar Typhimurium): inactive
- inhibition zone (IZ) (Listeria monocytogenes [24]): 0.08 millimeter
- MBC (Bacillus cereus [25]): 350 µM (≈ 200 µg/mL)
- MIC (Bacillus cereus [25]): 175 µM (≈ 99.9 µg/mL)
- MBC (Micrococcus flavus [26]): 350 µM (≈ 200 µg/mL)
- MIC (Micrococcus flavus [26]): 175 µM (≈ 99.9 µg/mL)
- MBC (Staphylococcus aureus [27]): 700 µM (≈ 399 µg/mL)
- MIC (Staphylococcus aureus [27]): 350 µM (≈ 200 µg/mL)
- MBC (Escherichia coli [28]): 700 µM (≈ 399 µg/mL)
- MIC (Escherichia coli [28]): 350 µM (≈ 200 µg/mL)
- MBC (Pseudomonas aeruginosa [29]): 700 µM (≈ 399 µg/mL)
- MIC (Pseudomonas aeruginosa [29]): 350 µM (≈ 200 µg/mL)
- MBC (Enterobacter cloacae [30]): 350 µM (≈ 200 µg/mL)
- MIC (Enterobacter cloacae [30]): 175 µM (≈ 99.9 µg/mL)
- MBC (Salmonella typhimurium [31]): 700 µM (≈ 399 µg/mL)
- MIC (Salmonella typhimurium [31]): 350 µM (≈ 200 µg/mL)
- MBC (Listeria monocytogenes [32]): 700 µM (≈ 399 µg/mL)
- MIC (Listeria monocytogenes [32]): 700 µM (≈ 399 µg/mL)
